This passage reports MIC results from ChEMBL document CHEMBL1148318, “Synthesis and antibacterial activity of a novel class of 4'-substituted 16-membered ring macrolides derived from tylosin” (2004).

In brackets after ≈: the same amount, converted by molar mass. Bounds are passed on as bounds.

What all share (type): functional
The subject of assay [1] is Streptococcus pyogenes. Nature of the assay: In vitro antibacterial activity against efflex resistant Streptococcus pyogenes 1323. Put shortly: (§1)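 MIC determined by agar dilution per NCCLS recommendations. Strains: S. pneumoniae 49619 (erythromycin-susceptible); S. pneumoniae 700904 and S. pyogenes 2912 (erm-encoded MLSB-resistant); S. pneumoniae 7701 and S. pyogenes 1323 (mef-encoded efflux-resistant); H. influenzae 33929 (ampicillin-resistant).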

The next assay has as its system Haemophilus influenzae. The assay can be described thus: In vitro antibacterial activity against ampicillin resistant Haemophilus influenzae 33929. Put shortly:
as §1

In assay [2] the test system is Streptococcus pneumoniae. The assay can be described thus: In vitro antibacterial activity against macrolide-lincosamide-streptogramin resistant Streptococcus pneumoniae 700904. Put shortly: as §1
Another assay concerns Staphylococcus aureus. The assay can be described thus: In vitro antibacterial activity against erythromycin susceptible Staphylococcus aureus 25923. Put shortly: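 MIC by agar dilution following NCCLS recommendations; S. aureus 25923 is an erythromycin-susceptible strain.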
The subject of assay [3] is Streptococcus pyogenes. Nature of the assay: In vitro antibacterial activity against macrolide-lincosamide-streptogramin resistant Streptococcus pyogenes 2912. Put shortly: as §1
The subject of assay [4] is Streptococcus pneumoniae. Nature of the assay: In vitro antibacterial activity against efflex resistant Streptococcus pneumoniae 7701. Put shortly:
as §1

Assay [5] relates to Streptococcus pneumoniae. The assay can be described thus: In vitro antibacterial activity against erythromycin susceptible Streptococcus pneumoniae 49619. Put shortly: as §1

`CC[C@H]1OC(=O)C[C@@H](O)[C@H](C)[C@@H](O[C@@H]2O[C@H](C)[C@@H](OC(=O)NCCc3ccccc3)[C@H](N(C)C)[C@H]2O)[C@@H](CC=O)C[C@@H](C)C(=O)/C=C/C(C)=C/[C@@H]1CO[C@@H]1O[C@H](C)[C@@H](O)[C@@H](OC)[C@H]1OC`: the MIC in the assay on Streptococcus pyogenes [1] was 0.25 µg/mL (≈ 0.272 µM); against Haemophilus influenzae, 16 µg/mL (≈ 17.4 µM); against Streptococcus pneumoniae [2] it was over 64 µg/mL; against Staphylococcus aureus, 2 µg/mL (≈ 2.18 µM); against Streptococcus pyogenes [3], over 64 µg/mL; in the assay on Streptococcus pneumoniae [4], 2 µg/mL (≈ 2.18 µM). Besides, in the assay on Streptococcus pneumoniae [5], the MIC is 1 µg/mL (≈ 1.09 µM).
For `CC[C@H]1OC(=O)C[C@@H](O)[C@H](C)[C@@H](O[C@@H]2O[C@H](C)[C@@H](OC/C=C/c3cnc4ccccc4c3)[C@H](N(C)C)[C@H]2O)[C@@H](CC=O)C[C@@H](C)C(=O)/C=C/C(C)=C/[C@@H]1CO[C@@H]1O[C@H](C)[C@@H](O)[C@@H](OC)[C@H]1OC`, the MIC in the assay on Streptococcus pyogenes [1] amounted to 0.0625 µg/mL (≈ 0.0665 µM); with Haemophilus influenzae, 4 µg/mL (≈ 4.26 µM); with Streptococcus pneumoniae [2], 1 µg/mL (≈ 1.06 µM); with Staphylococcus aureus, 0.5 µg/mL (≈ 0.532 µM); against Streptococcus pyogenes [3], 8 µg/mL (≈ 8.52 µM); with Streptococcus pneumoniae [4], 0.0625 µg/mL (≈ 0.0665 µM). The molecule also registered an MIC against Streptococcus pneumoniae [5] of 0.0625 µg/mL (≈ 0.0665 µM).
In the case of `C=CCO[C@H]1[C@H](N(C)C)[C@@H](O)[C@H](O[C@H]2[C@@H](CC=O)C[C@@H](C)C(=O)/C=C/C(C)=C/[C@H](CO[C@@H]3O[C@H](C)[C@@H](O)[C@@H](OC)[C@H]3OC)[C@@H](CC)OC(=O)C[C@@H](O)[C@@H]2C)O[C@@H]1C`, the MIC against Streptococcus pyogenes [1] was 0.125 µg/mL (≈ 0.154 µM); against Haemophilus influenzae, 8 µg/mL (≈ 9.85 µM); in the assay on Streptococcus pneumoniae [2] it was over 64 µg/mL; with Staphylococcus aureus, 1 µg/mL (≈ 1.23 µM); against Streptococcus pyogenes [3], 32 µg/mL (≈ 39.4 µM); against Streptococcus pneumoniae [4], 0.5 µg/mL (≈ 0.616 µM). This molecule also displayed an MIC with Streptococcus pneumoniae [5] of 0.5 µg/mL (≈ 0.616 µM).
As to `CC[C@H]1OC(=O)C[C@@H](O)[C@H](C)[C@@H](O[C@@H]2O[C@H](C)[C@@H](O/C=C\Cc3cnc4ccccc4c3)[C@H](N(C)C)[C@H]2O)[C@@H](CC=O)C[C@@H](C)C(=O)/C=C/C(C)=C/[C@@H]1CO[C@@H]1O[C@H](C)[C@@H](O)[C@@H](OC)[C@H]1OC`, the MIC with Streptococcus pyogenes [1] was 0.0625 µg/mL (≈ 0.0665 µM); against Haemophilus influenzae, 4 µg/mL (≈ 4.26 µM); against Streptococcus pneumoniae [2], 0.5 µg/mL (≈ 0.532 µM); against Staphylococcus aureus, 0.5 µg/mL (≈ 0.532 µM); in the assay with Streptococcus pyogenes [3] it was 16 µg/mL (≈ 17 µM); in the assay on Streptococcus pneumoniae [4], 0.0625 µg/mL (≈ 0.0665 µM). The MIC in the assay with Streptococcus pneumoniae [5] was found to be 0.0625 µg/mL (≈ 0.0665 µM).
For `CC[C@H]1OC(=O)[C@H](C)[C@@H](O[C@H]2C[C@@](C)(OC)[C@@H](O)[C@H](C)O2)[C@H](C)[C@@H](O[C@@H]2O[C@H](C)C[C@H](N(C)C)[C@H]2O)[C@](C)(O)C[C@@H](C)C(=O)[C@H](C)[C@@H](O)[C@]1(C)O` [ERYTHROMYCIN], the MIC in the assay on Streptococcus pyogenes [1] was 16 µg/mL (≈ 21.8 µM); with Haemophilus influenzae, 4 µg/mL (≈ 5.45 µM); against Streptococcus pneumoniae [2] it was over 64 µg/mL; in the assay on Staphylococcus aureus it was 0.5 µg/mL (≈ 0.681 µM); with Streptococcus pyogenes [3], over 64 µg/mL; in the assay on Streptococcus pneumoniae [4] it was 8 µg/mL (≈ 10.9 µM). In addition, the MIC in the assay on Streptococcus pneumoniae [5] is 0.06 µg/mL (≈ 0.0818 µM).
Consider `CC[C@H]1OC(=O)C[C@@H](O)[C@H](C)[C@@H](O[C@@H]2O[C@H](C)[C@@H](O[C@H]3C[C@@](C)(O)[C@@H](O)[C@H](C)O3)[C@H](N(C)C)[C@H]2O)[C@@H](CC=O)C[C@@H](C)C(=O)/C=C/C(C)=C/[C@@H]1CO[C@@H]1O[C@H](C)[C@@H](O)[C@@H](OC)[C@H]1OC` [TYLOSIN], for which the MIC is 0.25 µg/mL (≈ 0.273 µM) in the assay with Streptococcus pyogenes [1]; 8 µg/mL (≈ 8.73 µM) against Haemophilus influenzae; 64 µg/mL (≈ 69.9 µM) in the assay on Streptococcus pneumoniae [2]; 2 µg/mL (≈ 2.18 µM) with Staphylococcus aureus; over 64 µg/mL against Streptococcus pyogenes [3]; 0.25 µg/mL (≈ 0.273 µM) with Streptococcus pneumoniae [4]. Further, the MIC in the assay on Streptococcus pneumoniae [5] is 0.25 µg/mL (≈ 0.273 µM).
